MMP-13 inhibitor: blocks human MMP13 activity; 65,000 compounds, 0.07% hits; MMP-13 fTHP FRET cleavage, Mca fluorescence; P45452; inhibition, % at 4 µM;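 active means inhibition above the mean of compound-free control plate wells plus 3 SD, cut at about 14% in these data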
SF-1 act: activators of human nuclear receptor SF-1; CHO-K1 Gal4-SF-1 LBD luciferase reporter; % increase over DMSO SF-1-specific signal; Q13285; 65,000 compounds, 1.9% hits; activation, % at 10 µM;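 active means activation above the mean activation of all tested compounds plus 3 SD, cut at about 50% in these data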
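Test system: CHO-K1 cells co-transfected with Gal4 DBD–human SF-1 LBD, 5xGal4 luciferase reporter. Quantity: 4,000 cells per well. Compound: 10 µM only. Incubation: compound added 1 h post-seeding, 20 h exposure at 37 °C, 5% CO2. Detection: SteadyLite luciferase luminescence. Replication: one test per compound.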
RORA act: activators of human nuclear receptor RORA | P35398 | CHO-K1 Gal4-RORA LBD luciferase reporter, luminescence; percent increase over mock-subtracted basal signal | activation, % at 10 µM | 65,000 compounds, 1.5% hits | AID 560;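 active means activation above the mean of all tested compounds plus 3 SD, cut at about 49% in these data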
MT1-MMP txn act: MT1-MMP promoter transcription activation. activation factor at 10 µM. AID 750. HT1080 MT1-MMP promoter luciferase reporter, luminescence, overnight; hits give high values. 86,000 compounds, 0.16% hits;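 active means activation factor of at least 2 for MT1-MMP transcription at 10 µM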
WNV NS2B-NS3 inh: blocks West Nile virus NS2B-NS3 protease activity; P06935; WNV NS2B-NS3 protease, fluorogenic substrate Ex360/Em465; hits give low values; z-score (concentration not given with the values); 65,000 compounds, 0.18% hits; AID 577; in the data active means z-score below about -3
Target sequence (P06935 1371-1501 limits assumed): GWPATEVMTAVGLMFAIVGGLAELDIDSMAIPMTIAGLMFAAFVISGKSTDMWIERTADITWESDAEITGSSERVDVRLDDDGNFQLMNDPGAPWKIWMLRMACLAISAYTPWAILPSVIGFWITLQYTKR
Target sequence (P06935 1502-1679 limits assumed): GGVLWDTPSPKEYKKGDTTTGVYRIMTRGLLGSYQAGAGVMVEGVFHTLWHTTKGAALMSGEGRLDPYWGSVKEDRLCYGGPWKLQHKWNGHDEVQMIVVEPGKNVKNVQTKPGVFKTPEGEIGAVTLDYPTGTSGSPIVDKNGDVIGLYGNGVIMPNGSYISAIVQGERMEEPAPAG
Large screens that a line does not name were inactive. An excerpt weighted towards active compounds, which were near 2.3% of everything screened.

CCc1nnc(NC(=O)c2ccc(COc3ccccc3)o2)s1	none
O=C(NCc1ccco1)c1cc2c(s1)CCCCC2	SF-1 act 70
C/C(=N\O)c1c(C)c2ccccc2n1C	none
COC(=O)Nc1nc2c(C)cccc2s1	none
Cc1cccc2sc(NC(=O)c3ccc(Cl)s3)nc12	SF-1 act 50
COc1ccc(-n2ncc3c(NCc4cccs4)ncnc32)cc1	SF-1 act 82
O=C(Cc1cccs1)Nc1ccc(C(=O)O)cc1	none
Cc1cc(C)cc(-n2ccnc2SCC(=O)Nc2nccs2)c1	none
O=C(Cn1nnc(-c2ccncc2)n1)Nc1ccc2c(c1)CCC2	MMP-13 inhibitor 15
O=C(Nc1ccc(Cl)cn1)c1ccc2ccccc2n1	none (no result: MMP-13 inhibitor, SF-1 act, RORA act, WNV NS2B-NS3 inh)
Nn1cnnc1SCC(=O)Nc1ccc(C2CCCCC2)cc1	SF-1 act 54
Cc1cccc(-n2ccnc2SCC(=O)Nc2nccs2)c1	SF-1 act 60
CCOC(=O)C1=C(C)N(CCCC(=O)O)C(=O)NC1c1ccc(C(F)(F)F)cc1 (stereo unspecified)	none (no result: MMP-13 inhibitor, SF-1 act, RORA act, WNV NS2B-NS3 inh)
COc1cccc2cc(-c3csc(CCn4nc(C)cc4C)n3)c(=O)oc12	WNV NS2B-NS3 inh -4.6
Nc1c(-c2ccc(Cl)cc2)nnn1-c1ccccc1	SF-1 act 61, RORA act 87
Cc1ccc2nc(NC(=O)c3cccs3)sc2c1	none
O=C(Nc1ccncc1)Nc1ccccn1	none
CCCSc1nnc(-c2c[nH]c3ccccc23)n1C	SF-1 act 52
CC(=O)N1[C@H](Cc2ccccc2)C=C[C@]1(C)C(=O)O	none (no result: MMP-13 inhibitor, SF-1 act, RORA act, WNV NS2B-NS3 inh)
CC(=O)c1c(C)nc(-c2ccc(Cl)cc2)nc1N=CN(C)C	SF-1 act 76, RORA act 68
COc1cc(NC(=O)Cn2nnc(-c3ccncc3)n2)cc(OC)c1	none
O=C(Nc1ccc(S(=O)(=O)N2CCCCCC2)cc1)c1ccc(Br)o1	RORA act 50
Cc1cc(=O)n2nc(N3CCCC3C(=O)NCCCN3CCCCC3)sc2n1 (stereo unspecified)	none
CCC1=C2CC[C@H]3C(=O)N(c4ccccc4)C(=O)[C@H]3[C@H]2[C@@]2(Cc3ccccc3)C(=NCCOC)OC(=O)N2C1=O	none (no result: MMP-13 inhibitor, SF-1 act, RORA act, WNV NS2B-NS3 inh)
O=C(Nc1ccon1)c1cc2c(s1)CCCCCC2	SF-1 act 82
CN(C(=O)c1ccco1)c1nnc(C23CC4CC(CC(C4)C2)C3)s1	SF-1 act 76, RORA act 61
CCCCNC(=O)C1CCN(Cc2ccc(OCc3ccccc3)cc2)CC1	MT1-MMP txn act 2 (no result: MMP-13 inhibitor, SF-1 act, RORA act, WNV NS2B-NS3 inh)
N#Cc1c(/N=C/N2CCOCC2)sc2c1CCCCC2	SF-1 act 83, RORA act 91
CCN(CC)S(=O)(=O)c1cccc(-c2cn3cc(C)ccc3n2)c1	none (no result: MMP-13 inhibitor, SF-1 act, RORA act, WNV NS2B-NS3 inh)
O=C(NCc1ccccc1)c1noc2c1CCCCC2	SF-1 act 52
Cc1ccc2nc(-c3cccc(S(=O)(=O)N(C)C)c3)cn2c1	SF-1 act 52, RORA act 56
CCOC(=O)C(C(=O)OCC)C(CC(=O)C1CC1)c1ccccc1 (stereo unspecified)	none
COc1ccc(C2C(C(=O)OCC3CCCO3)=C(C)NC3=C2C(=O)CC(c2ccco2)C3)cc1O (stereo unspecified)	none (no result: MMP-13 inhibitor, SF-1 act, RORA act, WNV NS2B-NS3 inh)
COc1cccc(NC(=O)CSc2nncn2N)c1	none
Cc1csc(NC(=O)c2cc3c(s2)CCCCC3)n1	none (no result: MMP-13 inhibitor, SF-1 act, RORA act, WNV NS2B-NS3 inh)
O=C(c1ccccc1F)N1CCN(Cc2cccc(Cl)c2)CC1	none
COC(=O)c1ccc(C(NC(=O)OCc2ccccc2)/C(=C/[C@@H](C)C(=O)NCc2ccc(S(C)(=O)=O)cc2)C(F)(F)F)cc1 (stereo partly specified)	none (no result: MMP-13 inhibitor, SF-1 act, RORA act, WNV NS2B-NS3 inh)
COc1ccccc1-c1nn2c(-c3ccco3)nnc2s1	SF-1 act 59
COC(=O)c1ccc(C(/C=C/[C@@H](C)CO)NC(=O)OCc2ccccc2)cc1 (stereo partly specified)	none (no result: MMP-13 inhibitor, SF-1 act, RORA act, WNV NS2B-NS3 inh)
CCC(CO)Nc1ncnc2c1cnn2-c1ccc(Cl)cc1 (stereo unspecified)	none
Cc1ccc2nc(NC(=O)c3ccc(Cn4cc(Cl)cn4)o3)sc2c1	RORA act 55
O=C(O)c1cccc(COc2ccccc2Cl)c1	none
COc1ccc(OC)c(NC(=O)CSc2nc(C)cs2)c1	none
COC(=O)c1cc(NC(=O)CC2NC3CCCCC3NC2=O)cc(C(=O)OC)c1 (stereo unspecified)	none (no result: MMP-13 inhibitor, SF-1 act, RORA act, WNV NS2B-NS3 inh)
COc1cccc2cc(-c3cn4ccc(C)cc4n3)c(=O)oc12	none (no result: MMP-13 inhibitor, SF-1 act, RORA act, WNV NS2B-NS3 inh)
Cc1ccc2nc(NC(=O)c3ccc(Cl)s3)sc2c1	SF-1 act 54, RORA act 86
O=S(=O)(c1ccc(Oc2ccc(Br)cc2)cc1)N1CCOCC1	none
CC(C)Nc1ncnc2c1cnn2-c1ccccc1	none
CCc1ccc2c(COC(=O)c3n[nH]c4ccccc34)cc(=O)oc2c1	SF-1 act 58
CS(=O)(=O)N1CCN(c2ccc(NC(=O)c3ccc(Br)o3)cc2)CC1	SF-1 act 56
O=C(N[C@@H](Cc1ccccc1)C(=O)O)c1ccccc1	none (no result: MMP-13 inhibitor, SF-1 act, RORA act, WNV NS2B-NS3 inh)
N#Cc1c(/N=C/c2cccs2)sc2c1CCCCC2	none
CC(=O)N(C)c1nc(-c2ccc(Cl)cc2)cs1	none
O=C(Nc1ccccc1C(=O)O)c1ccc2ccccc2n1	SF-1 act 80
c1ccc(-n2ncc3c(NCc4cccnc4)ncnc32)cc1	RORA act 52
COCCN1Cc2cccc(C(=O)Nc3ccc4c(c3)OCCO4)c2C1=O	MMP-13 inhibitor 17
CCc1nnc(NC(=O)c2cc3c(s2)CCCCC3)s1	SF-1 act 74
Cc1oc2nc(SCC(=O)NC3CCCCC3)nc(N)c2c1C	none
c1ccc(CNc2ncnc3c2cnn3Cc2ccccc2)cc1	none (no result: MMP-13 inhibitor, SF-1 act, RORA act, WNV NS2B-NS3 inh)
COc1ccc(-n2ncc3c(SCC(=O)N4CCN(c5ccccc5OC)CC4)ncnc32)cc1	none (no result: MMP-13 inhibitor, SF-1 act, RORA act, WNV NS2B-NS3 inh)
